Published values from different studies.
Compare with care: the assays were run in different laboratories.
Organism: Mycobacterium tuberculosis
Observed: microbial growth

SMILES | test | system | conditions | MIC
CC[C@@H](CO)NCCN[C@@H](CC)CO |  | H37RV | 7 days | 0.8 µg/mL
O=C(O)c1cc(O)c2c(c1)C(=O)c1cccc(O)c1C2=O | resazurin | H37RV |  | > 320 µM
CCN1CCc2c(sc(N)c2C(=O)NC23CC4CC(CC(C4)C2)C3)C1 | resazurin | H37RV |  | > 200 µM
CO[C@H]1/C=C/O[C@@]2(C)Oc3c(C)c(O)c4c(O)c(c(/C=N/N5CCN(C)CC5)c(O)c4c3C2=O)NC(=O)/C(C)=C\C=C\[C@H](C)[C@H](O)[C@@H](C)[C@@H](O)[C@@H](C)[C@H](OC(C)=O)[C@@H]1C |  | H37RV | 14 days | 0.17 µg/mL
O=C1c2cccc(O)c2C(=O)c2c(O)cc(CO)cc21 | resazurin | H37RV |  | > 320 µM
CC[C@@H](CO)NCCN[C@@H](CC)CO |  | H37RV | 14 days | 0.78 µg/mL
CCOC(=O)c1c(NC(=O)c2cc(C(F)(F)F)cc(C(F)(F)F)c2)sc2c1CCN(C(=O)OC(C)(C)C)C2 | resazurin | H37RV |  | < 100 µM
COc1cccc2c1C(=O)c1c(O)c3c(c(O)c1C2=O)C[C@@](O)(C(=O)CO)C[C@@H]3O[C@H]1C[C@H](N)[C@H](O)[C@H](C)O1 | resazurin | H37RV |  | 5 µM
CCOC(=O)c1c(NC(=O)c2cc(C(F)(F)F)cc(C(F)(F)F)c2)sc2c1CCN(CC)C2 | resazurin | H37RV |  | > 200 µM
CO[C@H]1/C=C/O[C@@]2(C)Oc3c(C)c(O)c4c(O)c(c(/C=N/N5CCN(C)CC5)c(O)c4c3C2=O)NC(=O)/C(C)=C\C=C\[C@H](C)[C@H](O)[C@@H](C)[C@@H](O)[C@@H](C)[C@H](OC(C)=O)[C@@H]1C | resazurin | ATCC35801 ERDMAN | 7 days | 0.05 µg/mL
